rRNA inh HTS = reduced GFP signal of wild-type E. coli, primary screen, bacterial rRNA inhibitor project, GFP/RFP fluorescence, OD600, single point | GFP signal change (wild-type ribosome), % (test concentration not listed) | 350,000 compounds, 1.6% hits | E. coli WT GFP vs humanized-ribosome RFP mutants, 24 h; stronger effect = lower value; DMSO median 0, no signal -100;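 active means significant combined selectivity score with lowered wild-type GFP, culture density cut under 30%, mutant RFP and density less affected; inactive means any of these conditions unmet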
PGC1a acetyl inh = inhibitors of PGC1a acetylation signal, primary screen, cell-based, U2OS, AlphaScreen, inhibitor mode | AlphaScreen anti-acetyl-lysine; with virally co-expressed GCN5 acetyltransferase | inhibition, % at 15.6 µM | 350,000 compounds, 0.17% hits;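 active means every replicate shows inhibition of at least 40%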;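 further: 0% = neutral control wells and 100% = positive control wells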
Casp6 inh = human caspase-6 inhibitors, primary screen, biochemical, VEID-R110 fluorescence, single point, set 2; AID 686996, 2013; 350,000 compounds, 0.53% hits; inhibition, % at 12.5 µM; purified caspase-6, Z-VEID-R110 cleavage fluorescence; P55212;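 active means mean inhibition across replicates at least about 35%, with every replicate also reaching that limit, limit read from the data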;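 further: 0% = median of neutral control wells and 100% = no fluorescence left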
Target sequence (P55212 24-179 limits assumed): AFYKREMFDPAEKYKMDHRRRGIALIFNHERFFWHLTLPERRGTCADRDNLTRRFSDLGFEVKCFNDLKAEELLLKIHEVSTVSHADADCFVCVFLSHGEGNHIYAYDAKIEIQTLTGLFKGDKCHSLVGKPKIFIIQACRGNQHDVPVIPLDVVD
Target sequence (P55212 194-293 limits assumed): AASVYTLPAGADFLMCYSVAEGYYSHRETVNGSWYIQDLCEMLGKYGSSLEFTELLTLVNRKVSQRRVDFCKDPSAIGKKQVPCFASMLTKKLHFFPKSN
S100A4 MyoIIA = inhibitors of S100A4-myosin IIA peptide binding, primary screen, biochemical, fluorescence polarization, TAMRA-MyoIIA peptide; inhibition, % at 10.7 µM; 360,000 compounds, 0.14% hits; AID 652163, 2013;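 active means mean inhibition of at least 70% across replicates, with every replicate also reaching that level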
Target sequence (P26447 whole entry, looked up): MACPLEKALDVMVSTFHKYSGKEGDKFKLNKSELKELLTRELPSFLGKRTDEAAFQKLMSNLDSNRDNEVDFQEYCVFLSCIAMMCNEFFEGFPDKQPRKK
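Material: S100A4 monomer protein | Medium: HEPES pH 7.2 with CaCl2, KCl, NaCl, DTT, Triton | Reagent: Labelled myosin peptide probe, 5 nM | Doses: One dose per compound | Times: 5 min incubation before reading | Benchmarks: Neutral control DMSO, positive control TFP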
ERAP1 inh = human ERAP1 aminopeptidase inhibitors, primary screen, biochemical, single point, plate reader. inhibition, % at 10.7 µM. Endoplasmic reticulum aminopeptidase 1 (Homo sapiens), Q9NZ08. recombinant ERAP1, Leu-AMC fluorescence, 60 min. AID 652197, 2013. 340,000 compounds, 0.15% hits;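 active means mean replicate inhibition of at least 30%, or all replicates individually reaching that 30% level; inactive means mean below 30% and not every replicate reaching it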;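 further: 0% = neutral control wells and 100% = L-leucinethiol positive control wells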
ARNT TACC3 PPI = disruptors of ARNT/TACC3 protein interaction, primary screen, biochemical, AlphaScreen, single concentration | Transforming acidic coiled-coil-containing protein 3 (Homo sapiens), Q9Y6A5 | AlphaScreen His-ARNT PAS-B/GST-TACC3 binding, luminescence; TACC3 fragment carries E629A point mutation | inhibition, % at 9.99 µM | 390,000 compounds, 0.66% hits;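 active means mean inhibition of replicates at least 50% and at least half of replicates each reaching 50%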;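 further: 0% = complete ARNT plus TACC3 wells and 100% = ARNT alone without TACC3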
* marks the source's active call; other numbers are inactive results; . = no result shown; + = active, no number. Only some compounds are listed: those with a hit (about 2.4% of all), similar ones and a draw of the others.

SMILES	rRNA inh HTS	PGC1a acetyl inh	Casp6 inh	S100A4 MyoIIA	ERAP1 inh	ARNT TACC3 PPI
Cc1nc(-c2ccc(NC(=O)c3ccccc3C)cc2)cs1	-27.2*	18.5	-2.2	0.0	-0.7	-25.1
O=C(NN1C(=O)/C(=C/C=C/c2ccco2)SC1=S)c1ccccc1O	-5.7	2.0	92.1*	-8.0	-0.2	44.9
Cc1ccc(C(=O)NC(=O)CSc2nncn2C)cc1	7.9	.	0.7	2.4	-4.0	-22.5
NC(=O)CNC(=O)c1cccc(Cl)c1	5.5	3.2	2.3	0.9	.	+
CC(C)CC#Cc1ccc2c(c1)O[C@H](CN(C)C(=O)Cc1ccccc1)[C@@H](C)CN([C@@H](C)CO)S2(=O)=O	-6.6	-5.9	-1.0	2.3	-1.6	-15.2
COc1ccc(NC(=O)O[C@@H](C)[C@@H]2CN3CCc4c([nH]c5ccc(-c6ccc(OC)cc6)cc45)[C@@H]3C[C@@H]2N(C)C(=O)Nc2ccc(OC)cc2)cc1	-26.6*	-10.5	-2.9	-2.2	.	.
Cc1cc(C(=O)Nc2cccc3c2O[C@@H](CN(C)C(=O)NC(C)C)[C@@H](C)CN([C@H](C)CO)C3=O)n(C)n1	0.5	2.8	0.3	8.6	1.5	6.1
COC(=O)c1ccc(C(=O)OC)nc1	.	-4.7	.	.	.	-3.2
CC(C)(C)C1CCC(C(=O)Nc2ccc(N3CCOCC3)cc2N2CCOCC2)CC1 (stereo unspecified)	-20.4*	3.4	0.6	-5.2	-2.3	-2.0
Cc1ccc(S(=O)(=O)Nc2cc(Cl)c(O)c3ncccc23)cc1	-40.2	.	34.3	-7.5	4.8	47.8*
COc1ccc(-c2cc(C(=O)OCC(=O)N(C)C)c3ccccc3n2)cc1	.	-5.5	.	.	.	-7.6
COc1ccc(/C=N/NC(=S)NCCc2ccccc2)cc1	-22.1*	4.5	-2.1	-6.4	0.4	-26.2
O=C(CSc1nnc2ccc(-c3ccc(F)cc3)nn12)N1CCCC1	-4.0	15.6	6.5	0.6	34.0*	-24.0
Cc1noc(C)c1NC(=O)N(C)C[C@H]1Oc2ccc(NC(=O)CCCN(C)C)cc2CC(=O)N([C@@H](C)CO)C[C@@H]1C	1.1	5.3	-2.0	-18.5	0.0	-42.4
CCOC(=O)C(C)N1C(=O)S/C(=C\c2ccc(-c3ccccc3C(=O)O)o2)C1=O (stereo unspecified)	-3.3	1.3	60.2*	-15.0	8.2	3.5
CCOc1ccc(C(=O)c2cc([N+](=O)[O-])ccc2N2CCOCC2)cc1	-15.3	.	1.2	-4.7	0.1	12.1
O=C(ONC(=O)C1CCCCC1C(=O)NOC(=O)c1ccccc1)c1ccccc1 (stereo unspecified)	9.3	45.6	39.6*	-1.9	1.3	-8.5
CC(C)Oc1cccc(C(=O)C2CCCN(C(=O)c3cc(C(F)(F)F)[nH]n3)C2)c1 (stereo unspecified)	-28.9*	-4.7	2.1	2.8	1.2	-1.3
CN1C(=O)c2cc(NC(=O)c3ccc(Cl)cc3)ccc2OC[C@@H]2O[C@@H](CC(=O)O)CC[C@@H]21	-1.4	3.2	.	.	.	-2.1
O=C(N/N=C/c1ccccc1)c1cccc2ccccc12	14.8	.	-1.0	-3.0	-0.6	-3.2
Cc1cc(NN=Cc2ccccn2)nc2ccccc12	.	.	-11.6	0.3	-3.0	.
COCC(=O)N1C[C@@H](C)[C@H](OC)CN(C)C(=O)c2ccc(NS(C)(=O)=O)cc2OC[C@@H]1C	1.4	1.2	.	0.1	.	-1.9
CO[C@@H]1CN(C)C(=O)c2ccc(NC(=O)c3ccc(F)cc3)cc2OC[C@H](C)N(C(=O)CC2CC2)C[C@H]1C	-1.0	7.6	.	117.2*	2.7	.
CSc1ncccc1C(=O)N1CCN(S(=O)(=O)c2cc(C)ccc2C)CC1	-0.2	4.6	-1.8	-0.5	-3.4	-1.2
C[N+]1(CC(=O)OCCCc2ccccc2)CCCC1	2.8	.	-1.3	3.3	77.0*	-1.1

From PubChem BioAssay
